The values below come from ChEMBL document CHEMBL4052826, “Design and Synthesis of Novel Reactive Oxygen Species Inducers for the Treatment of Pancreatic Ductal Adenocarcinoma” (J Med Chem, 2018).

The source made the active and inactive calls. The calls are words filed in the database; no cut-off is given here.

Series [1] relates to MIA PaCa-2. Description: Downregulation of Sp4 gene expression in human MIAPaCa2 cells at IC50 to 5 times IC50 after 4 hrs by Bru-seq analysis. In kind it is functional, cell-based.
In series [2] the test system is MIA PaCa-2. Description: Downregulation of COX-3 expression in human MIAPaCa2 cells at 2 uM after 4 to 24 hrs by Western blot method. In kind it is functional, cell-based. The method in brief: (§1)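 Immunoblotting. Cells (4×10^5) in 60 mm dishes were treated, lysed 30 min at 4°C and quantified by BCA. 40 μg protein was run on SDS-PAGE and transferred to PVDF. Primary antibodies (1:1000) incubated overnight at 4°C, then Dylight 800 secondary, with fluorescent scanning. Bands were normalized to GAPDH or actin loading controls. Mean ± SD, three independent experiments, Student's t-test.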
(In general: In western blotting, separated proteins are transferred to a membrane and probed.)

Series [3] deals with BXPC-3. Description: Induction of unfolded protein response in human BxPC3 cells assessed as upregulation of CHOP expression at 2 uM by Western blot analysis. To be noted: TDE = time-dependent effect. In kind it is functional, cell-based. The method in brief: as §1
The test system of series [4] is MIA PaCa-2. Description: Induction of unfolded protein response in human MIAPaCa2 cells assessed as upregulation of HSPA5 gene expression after 4 hrs by Bru-seq analysis. In kind it is functional, cell-based. The method in brief:
(§2)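 Nascent RNA sequencing (Bru-seq): 4×10^6 MIA PaCa-2 cells seeded in 10 cm dishes, treated next day for 4 h with drug or DMSO. Bromouridine (2 mM final) added for the last 30 min. Total RNA taken in TRIZOL; labeled RNA immunocaptured, converted to cDNA libraries and deep sequenced. Signal compared with DMSO-treated cells.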

Series [5] deals with Mus musculus. Description: Toxicity in NOD/SCID mouse xenografted with human MIAPaCa2 cells assessed as body weight loss at 5 mg/kg, ip administered 5 times a week until day 44 followed by dose escalation up to 20 mg/kg until day 67. In kind it is organism-based. To be noted: in vivo. The method in brief: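 After a 44-day course (ip, five days on/two off, in 5% DMSO/60% propylene glycol/35% saline), two mice per group stayed on study and dose was gradually raised from 5 to 20 mg/kg until day 67 in MIA PaCa-2 flank xenografts in NOD/SCID mice. Body weight monitored; mean ± SEM.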
Background: Xenograft models place foreign cells or tissue in a host animal.

Series [6] deals with MIA PaCa-2. Description: Induction of unfolded protein response in human MIAPaCa2 cells assessed as upregulation of DDIT3 gene expression after 4 hrs by Bru-seq analysis. In kind it is functional, cell-based.
For series [7], the system named is Mus musculus. Description: Toxicity in NOD/SCID mouse xenografted with human MIAPaCa2 cells assessed as lethargy at 5 mg/kg, ip administered 5 times a week until day 44. In kind it is organism-based. To be noted: in vivo. The method in brief:
(§3)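 Subcutaneous flank MIA PaCa-2 xenografts (2.0×10^6 cells) in 6-week NOD/SCID mice, randomized at 65 mm3 (n=5/group: vehicle or drug). Dosed ip in 5% DMSO/60% propylene glycol/35% saline, five days on/two off, to day 44. Body weight tracked and mice watched for weakness, weight loss or lethargy; mean ± SEM.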

Series [8] in a line: Cytotoxicity against HPDEC assessed as decrease in cell proliferation after 72 hrs by MTT assay. In kind it is cell-based. The following applies: Homo sapiens. The method in brief: (§4)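 MTT assay. Cells (3000–8000/well) attached overnight in RPMI1640 with 10% FBS; the GR line was kept with 200 nM gemcitabine. Serial dilutions (30 nM–10 μM for most lines) were applied for 72 h. MTT was added at a final 300 μg/mL for 3 h at 37°C, formazan was dissolved in DMSO and A570 read. Inhibition = (1 − OD treated/OD control) × 100. IC50 given as mean ± SD, three independent experiments.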

For series [9], the system named is MIA PaCa-2. Description: Inhibition of mtDNA transcription from HSP2 promoter in human MIAPaCa2 cells at 5 times IC50 after 4 hrs by Bru-seq analysis. In kind it is functional, cell-based. The method in brief: as §2
For series [10], the system named is PANC-1. Description: Induction of unfolded protein response in human PANC1 cells assessed as upregulation of CHOP expression at 2 uM by Western blot analysis. In kind it is functional, cell-based. To be noted: TDE = time-dependent effect. The method in brief: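 Cells (4×10^5) seeded in 60 mm dishes, cultured in RPMI1640 with 10% FBS, 5% CO2, 37°C, then compound-treated. Lysed 30 min at 4°C, BCA-quantified, 40 μg protein resolved by SDS-PAGE, transferred to PVDF, probed overnight at 4°C with primary antibodies (1:1000; GAPDH or actin loading control), then Dylight 800 secondary; fluorescence scanned. Bands normalized to loading control; mean ± SD, three independent experiments.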

In series [11] the test system is BXPC-3. Description: Cytotoxicity against human BxPC3 cells assessed as decrease in cell proliferation after 72 hrs by MTT assay. In kind it is functional, cell-based. To be noted: BXPC-3, 72 h. The method in brief: as §4
(In general: Tetrazolium assays rely on reduction of a dye to a coloured formazan, in cell work by metabolically active cells.)

In series [12] the test system is MIA PaCa-2. Description: Induction of reactive oxygen species generation in human MIAPaCa2 cells assessed as upregulation of NQO1 gene expression after 4 hrs by Bru-seq analysis. In kind it is functional, cell-based.
In series [13] the test system is PANC-1. Description: Cytotoxicity against human PANC1 cells assessed as decrease in cell proliferation after 72 hrs by MTT assay. In kind it is functional, cell-based. To be noted: PANC-1, 72 h. The method in brief: as §4
Series [14] in a line: Induction of compound colloidal behavior.
For series [15], the system named is Mus musculus. Description: Induction of unfolded protein response in tumor of NOD/SCID mouse xenografted with MIAPaCa2 cells assessed as upregulation of CHOP expression at 5 mg/kg, ip administered 5 times a week until day 44 by Western blot method. In kind it is functional, organism-based. The method in brief:
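Dosed ip in 5% DMSO/60% propylene glycol/35% saline, five days on/two off, until day 44, versus vehicle. Tumor lysates immunoblotted with primary antibodies, Dylight 800 secondary, fluorescent scan.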

Series [16] has as its system Mus musculus. Description: Toxicity in NOD/SCID mouse xenografted with human MIAPaCa2 cells assessed as microscopic changes in pancreas at 5 mg/kg, ip administered 5 times a week until day 44 by hematoxylin and eosin staining-based inverted microscopic method. In kind it is organism-based. The following applies: in vivo. The method in brief:
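Necropsy after the 44-day ip course in MIA PaCa-2 xenograft-bearing NOD/SCID mice: heart, kidney, liver, lung, spleen and pancreas fixed in 10% neutral buffered formalin, paraffin-embedded, sectioned and stained with hematoxylin and eosin. Sections examined by inverted microscope at 20X, compared with vehicle-treated animals.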

Series [17] has as its system Mus musculus. Description: Induction of reactive oxygen species generation in tumor of NOD/SCID mouse xenografted with MIAPaCa2 cells assessed as upregulation of HO-1 expression at 5 mg/kg, ip administered 5 times a week until day 44 by Western blot method. In kind it is functional, organism-based.
Series [18] relates to MIA PaCa-2. Description: Inhibition of mtDNA transcription from HSP1 promoter in human MIAPaCa2 cells at 5 times IC50 after 4 hrs by Bru-seq analysis. In kind it is functional, cell-based. The method in brief: as §2
The test system of series [19] is MIA PaCa-2. Description: Antiproliferative activity against human MIAPaCa2 cells xenografted in NOD/SCID mouse at 5 mg/kg, ip administered 5 times a week until day 44 by ki67 staining-based assay. In kind it is functional, organism-based.
Series [20] concerns MIA PaCa-2. Description: Antitumor activity against human MIAPaCa2 cells xenografted in NOD/SCID mouse assessed as tumor volume at 5 mg/kg, ip administered 5 times a week co-administered with gemcitabine at 15 mg/kg administered once a week for 48 days (reference value: 1503 +/- 189 mm'3). In kind it is functional. The method in brief:
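MIA PaCa-2 subcutaneous xenografts in NOD/SCID mice, randomized at 75 mm3. Test agent was given at 5 mg/kg five times a week. Gemcitabine was given at 15 mg/kg either once weekly for 48 days or twice weekly for 15 days. Groups were n=3–4. Tumor volume was measured by caliper, given as mean ± SEM, and compared by unpaired t test.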

The test system of series [21] is Mus musculus. Description: Toxicity in NOD/SCID mouse xenografted with human MIAPaCa2 cells assessed as body weight loss at 5 mg/kg, ip administered 5 times a week until day 44. In kind it is organism-based. To be noted: in vivo. The method in brief:
as §3

On to `O=C1C(Nc2ccc(-c3ccccc3)cc2)=CC(=O)c2ncncc21`, for which the result with MIA PaCa-2 [1] was inactive. Besides, the result (in the series on MIA PaCa-2 [2]; in series [14]; with Mus musculus [15]; with Mus musculus [17]; in the series with MIA PaCa-2 [19]) was Active. The Activity entry was “Tde” in the series on BXPC-3 [3]; “Dose-dependent effect” in the series with MIA PaCa-2 [4]; “Non-Toxic” in the series with Mus musculus [5]; “Dose-dependent effect” in the series with MIA PaCa-2 [6]; “Non-Toxic” in the series with Mus musculus [7]; “Tde” in the series on PANC-1 [10]. The Activity result in the series with MIA PaCa-2 [12] was “Dose-dependent effect”; with Mus musculus [16] it was “Non-Toxic”; in the series on MIA PaCa-2 [20], 163 mm3; in the series on Mus musculus [21], “Non-Toxic”. For the same molecule, the figures for the IC50 (in [8]; with BXPC-3 [11]; in the series with PANC-1 [13]) were 2700 nM, 500 nM and 400 nM, respectively. In addition, the inhibition entry with MIA PaCa-2 [9] is “Active”. Moreover, the inhibition result with MIA PaCa-2 [18] is “inactive”.
